Laboratory results as given in ChEMBL document CHEMBL3865838, “Ceylonamides A-F, Nitrogenous Spongian Diterpenes That Inhibit RANKL-Induced Osteoclastogenesis, from the Marine Sponge Spongia ceylonensis” (J Nat Prod, 2016).
Calls of active or inactive are those of the source. The rule behind the calls is not given here.

How the values were obtained:
[1] = Inhibition of RANKL-stimulated osteoclastogenesis in mouse RAW264 cells assessed as reduction in TRAP activity after 4 days in presence of RANKL; assay type: functional, cell-based
Summary of the method: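 Murine RAW264 cells differentiated with RANKL (50 ng/mL) for 4 days, with or without compound at a range of concentrations. TRAP activity was read as absorbance at 405 nm, and the IC50 was taken from inhibition of RANKL-induced TRAP up-regulation. Cytotoxicity toward RAW264 cells was also checked.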

[2] = Cytotoxicity against mouse RAW264 cells assessed as cell survival at 5 uM relative to control; assay type: toxicity; details: read-out: Survival
RAW264 [3] = assay: Inhibition of RANKL-stimulated osteoclastogenesis in mouse RAW264 cells assessed reduction in TRAP-positive multinucleated cells at 10 uM after 4 days in presence of RANKL by TRAP-staining based microscopic analysis; assay type: functional, cell-based
Summary of the method: (§1)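 RAW264 cells were treated with RANKL (50 ng/mL) plus compound at 10 or 20 μM, or without compound, for 4 days. They were then stained with TRAP-staining solution, which stains positive cells red. TRAP-positive multinuclear cells (≥3 nuclei) were counted by microscopy.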

RAW264 [4] = assay: Inhibition of RANKL-stimulated osteoclastogenesis in mouse RAW264 cells assessed reduction in TRAP-positive multinucleated cells at 20 uM after 4 days in presence of RANKL by TRAP-staining based microscopic analysis; assay type: functional, cell-based; summary of the method: as §1

## C[C@]12C[C@@H](O)C(=O)[C@](C)(CO)[C@@H]1CC[C@@]1(C)c3cocc3CC[C@H]21 [ISOSPONGIADIOL]
[1]
  IC50: > 50 µM
[2]
  viability at 5 µM: 96%

## CC(C)CCN1CC2=C(C1=O)[C@]1(C)CC[C@@H]3[C@](C)(CCC[C@]3(C)C(=O)O)[C@H]1CC2
[1]
  IC50: > 50 µM
[2]
  viability at 5 µM: 100%

## CC(C)CN1CC2=C(C1=O)[C@]1(C)CC[C@@H]3[C@](C)(CCC[C@]3(C)C(=O)O)[C@H]1CC2
[1]
  IC50: > 50 µM
[2]
  viability at 5 µM: 100%

## CC(C)CN1CC2=C(CC[C@@H]3[C@@]4(C)CCC[C@](C)(C(=O)O)[C@@H]4CC[C@@]23C)C1=O
[1]
  IC50: > 50 µM
[2]
  viability at 5 µM: 100%

## C[C@]12CC(=O)[C@@H](O)[C@](C)(CO)[C@@H]1CC[C@@]1(C)c3cocc3CC[C@H]21 [SPONGIADIOL]
[1]
  IC50: > 50 µM
[2]
  viability at 5 µM: 97%

## C[C@]12CCC[C@](C)(C(=O)O)[C@@H]1CC[C@@]1(C)c3cocc3CC[C@H]21
[1]
  IC50: > 50 µM
[2]
  viability at 5 µM: 100%

## C[C@]12CCC[C@](C)(C(=O)O)[C@@H]1CC[C@@]1(C)C3=C(CC[C@H]21)CNC3=O
[1]
  IC50: > 50 µM
[2]
  viability at 5 µM: 100%

## C[C@]12CCC[C@](C)(C(=O)O)[C@@H]1CC[C@@]1(C)C3=C(CC[C@H]21)C(=O)N(CCc1ccccc1)C3
[1]
  IC50: 13 µM
[2]
  viability at 5 µM: 100%
RAW264 [3]
  inhibition: Active

## CC(C)CCN1CC2=C(CC[C@@H]3[C@@]4(C)CCC[C@](C)(C(=O)O)[C@@H]4CC[C@@]23C)C1=O
[1]
  IC50: 18 µM
[2]
  viability at 5 µM: 87%
RAW264 [4]
  inhibition: Active

## CO[C@H]1O[C@@H](OC)C2=C1CC[C@@H]1[C@@]3(C)CCC[C@](C)(C(=O)O)[C@@H]3CC[C@@]21C
[1]
  IC50: > 50 µM
[2]
  viability at 5 µM: 98%

## C[C@]12CCC[C@](C)(C(=O)O)[C@@H]1CC[C@@]1(C)C3=C(CC[C@H]21)CN(CCc1ccccc1)C3=O
[1]
  IC50: > 50 µM
[2]
  viability at 5 µM: 97%
